These results are taken from ChEMBL document CHEMBL4699460, “Integrating DNA-encoded chemical libraries with virtual combinatorial library screening: Optimizing a PARP10 inhibitor” (Bioorg Med Chem Lett, 2020).

The target in assay [1] is Protein mono-ADP-ribosyltransferase PARP14 (Homo sapiens) (UniProt Q460N5). Briefly: Inhibition of N-terminal His-GST tagged human PARP14 (1470 to 1801 residues) expressed in baculovirus infected Sf9 cells assessed as reduction in NAD+-dependent ADP ribosylation using histone as substrate at 1 uM incubated for 1 hr in presence of biotinylated NAD+ and activated DNA by chemiluminescence based microplate reader assay relative to control.

Assay [2] deals with T1, Protein mono-ADP-ribosyltransferase PARP10 (Homo sapiens) (UniProt Q53GL7).
T1 sequence (whole entry): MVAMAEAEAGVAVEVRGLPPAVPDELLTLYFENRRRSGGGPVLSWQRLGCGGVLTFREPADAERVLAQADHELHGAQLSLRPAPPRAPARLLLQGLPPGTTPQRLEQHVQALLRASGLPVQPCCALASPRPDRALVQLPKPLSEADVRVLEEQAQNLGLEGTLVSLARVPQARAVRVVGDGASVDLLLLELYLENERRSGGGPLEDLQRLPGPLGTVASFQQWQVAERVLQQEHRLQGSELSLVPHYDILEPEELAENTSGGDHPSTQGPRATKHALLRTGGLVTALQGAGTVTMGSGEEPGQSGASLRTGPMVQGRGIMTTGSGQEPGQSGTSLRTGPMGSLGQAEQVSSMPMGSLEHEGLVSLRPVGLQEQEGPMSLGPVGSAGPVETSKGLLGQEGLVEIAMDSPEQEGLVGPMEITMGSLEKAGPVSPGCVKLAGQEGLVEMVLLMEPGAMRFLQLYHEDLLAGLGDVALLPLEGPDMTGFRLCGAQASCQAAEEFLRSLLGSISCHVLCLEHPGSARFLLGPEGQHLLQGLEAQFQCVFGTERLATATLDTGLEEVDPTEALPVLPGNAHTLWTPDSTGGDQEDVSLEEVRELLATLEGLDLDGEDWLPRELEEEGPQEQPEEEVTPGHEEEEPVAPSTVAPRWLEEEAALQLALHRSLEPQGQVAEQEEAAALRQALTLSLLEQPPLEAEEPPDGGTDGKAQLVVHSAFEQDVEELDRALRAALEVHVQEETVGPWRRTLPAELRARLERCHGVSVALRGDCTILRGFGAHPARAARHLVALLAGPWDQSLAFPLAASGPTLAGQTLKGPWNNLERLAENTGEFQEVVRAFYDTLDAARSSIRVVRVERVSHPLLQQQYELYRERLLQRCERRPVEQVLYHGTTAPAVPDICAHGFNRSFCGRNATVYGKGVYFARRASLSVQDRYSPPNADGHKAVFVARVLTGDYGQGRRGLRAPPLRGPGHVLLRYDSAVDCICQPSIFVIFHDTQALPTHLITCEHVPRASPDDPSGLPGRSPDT
Briefly: Inhibition of N-terminal FLAG-tagged and C-terminal strep-tagged human PARP10 (805 to 1025 residues) expressed in baculovirus infected Sf9 cells assessed as reduction in NAD+-dependent ADP ribosylation using histone as substrate at 10 uM incubated for 1 hr in presence of biotinylated NAD+ and activated DNA by chemiluminescence based microplate reader assay relative to control.

In assay [3] the target is T1, Protein mono-ADP-ribosyltransferase PARP10 (Homo sapiens). Briefly: Inhibition of N-terminal FLAG-tagged and C-terminal strep-tagged human PARP10 (805 to 1025 residues) expressed in baculovirus infected Sf9 cells assessed as reduction in NAD+-dependent ADP ribosylation using histone as substrate at 1 uM incubated for 1 hr in presence of biotinylated NAD+ and activated DNA by chemiluminescence based microplate reader assay.

Assay [4] addresses T2, Protein mono-ADP-ribosyltransferase PARP10 (Homo sapiens, UniProt Q53GL7).
T2 sequence (Q53GL7 whole entry): T1 sequence (whole entry)
The experiment in a line: Inhibition of N-terminal FLAG-tagged and C-terminal strep-tagged human PARP10 (805 to 1025 residues) expressed in baculovirus infected Sf9 cells assessed as reduction in NAD+-dependent ADP ribosylation using histone as substrate incubated for 1 hr in presence of biotinylated NAD+ and activated DNA by chemiluminescence based microplate reader assay. In short, it runs like this:
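The IC50 was derived from a concentration-dependent inhibition curve for PARP10 in the histone ADP-ribosylation assay.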

The target of assay [5] is Protein mono-ADP-ribosyltransferase PARP14 (Homo sapiens) (UniProt Q460N5). The experiment in a line: Inhibition of N-terminal His-GST tagged human PARP14 (1470 to 1801 residues) expressed in baculovirus infected Sf9 cells assessed as reduction in NAD+-dependent ADP ribosylation using histone as substrate at 10 uM incubated for 1 hr in presence of biotinylated NAD+ and activated DNA by chemiluminescence based microplate reader assay relative to control.

Protein mono-ADP-ribosyltransferase PARP14 (Homo sapiens), sequence (Q460N5 whole entry, the tested form may be a part): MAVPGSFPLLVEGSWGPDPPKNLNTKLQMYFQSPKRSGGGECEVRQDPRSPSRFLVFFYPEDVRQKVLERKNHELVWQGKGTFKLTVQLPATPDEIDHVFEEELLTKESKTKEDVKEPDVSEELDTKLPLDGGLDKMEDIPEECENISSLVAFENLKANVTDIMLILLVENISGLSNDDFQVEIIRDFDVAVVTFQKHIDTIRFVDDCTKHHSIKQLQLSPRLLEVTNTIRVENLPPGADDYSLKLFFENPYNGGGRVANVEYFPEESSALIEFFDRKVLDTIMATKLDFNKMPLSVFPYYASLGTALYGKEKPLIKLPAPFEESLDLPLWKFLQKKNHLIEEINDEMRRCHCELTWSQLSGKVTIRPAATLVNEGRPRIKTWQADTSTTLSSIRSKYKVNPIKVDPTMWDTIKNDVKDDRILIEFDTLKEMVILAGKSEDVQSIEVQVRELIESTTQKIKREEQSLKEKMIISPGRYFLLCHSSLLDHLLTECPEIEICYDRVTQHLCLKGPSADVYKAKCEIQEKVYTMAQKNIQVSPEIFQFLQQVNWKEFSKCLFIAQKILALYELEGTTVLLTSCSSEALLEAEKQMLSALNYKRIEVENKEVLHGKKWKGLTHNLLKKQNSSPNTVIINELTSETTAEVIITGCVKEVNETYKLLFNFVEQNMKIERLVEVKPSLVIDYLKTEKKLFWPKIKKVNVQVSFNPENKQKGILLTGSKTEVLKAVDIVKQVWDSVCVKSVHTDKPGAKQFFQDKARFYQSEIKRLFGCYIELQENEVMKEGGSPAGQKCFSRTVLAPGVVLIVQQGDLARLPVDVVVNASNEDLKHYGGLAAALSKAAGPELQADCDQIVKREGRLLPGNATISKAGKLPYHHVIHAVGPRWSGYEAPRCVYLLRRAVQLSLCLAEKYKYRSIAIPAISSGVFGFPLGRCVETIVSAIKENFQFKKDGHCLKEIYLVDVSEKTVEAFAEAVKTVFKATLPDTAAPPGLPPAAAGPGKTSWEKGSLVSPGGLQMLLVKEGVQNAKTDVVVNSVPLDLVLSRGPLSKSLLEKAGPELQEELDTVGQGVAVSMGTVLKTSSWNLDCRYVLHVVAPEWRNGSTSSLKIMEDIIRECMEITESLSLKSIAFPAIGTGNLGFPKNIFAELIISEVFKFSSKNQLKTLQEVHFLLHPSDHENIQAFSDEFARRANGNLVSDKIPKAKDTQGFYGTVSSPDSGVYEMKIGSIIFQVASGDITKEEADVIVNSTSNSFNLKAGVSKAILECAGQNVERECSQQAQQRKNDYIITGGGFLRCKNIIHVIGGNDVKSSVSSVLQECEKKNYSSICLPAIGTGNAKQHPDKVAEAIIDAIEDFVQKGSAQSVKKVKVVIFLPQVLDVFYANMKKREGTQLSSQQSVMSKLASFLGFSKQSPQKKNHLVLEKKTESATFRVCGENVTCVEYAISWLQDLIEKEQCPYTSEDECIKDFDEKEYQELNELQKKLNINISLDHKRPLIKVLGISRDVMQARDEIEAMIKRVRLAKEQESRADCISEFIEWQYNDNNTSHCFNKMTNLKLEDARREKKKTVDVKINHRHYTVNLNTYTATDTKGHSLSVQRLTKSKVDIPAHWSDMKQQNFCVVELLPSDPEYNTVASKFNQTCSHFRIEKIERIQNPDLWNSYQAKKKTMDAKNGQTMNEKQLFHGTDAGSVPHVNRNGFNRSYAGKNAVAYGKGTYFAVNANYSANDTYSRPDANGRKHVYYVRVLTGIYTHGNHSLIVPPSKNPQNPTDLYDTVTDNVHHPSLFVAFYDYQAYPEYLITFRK

With `O=C(CCc1nc2ccccc2[nH]c1=O)NCC(=O)N1CCN(C(=O)COc2cccc3c2CCCC3=O)CC1`, the inhibition – broadly, how much of the control response was suppressed – in assay [1] was determined as 2%; in assay [2], 10%; in assay [3], 13%.
For `O=C(COc1ccc2c(c1)C(=O)CCC2)NC1CCN(C(=O)CCc2nc3ccccc3[nH]c2=O)CC1`, in that order: 27%, 16% and 11%.
On to `O=C(CCc1nc2ccccc2[nH]c1=O)NCC(=O)N1CCN(C(=O)Nc2ccc3c(c2)C(=O)CCC3)CC1`, for which the inhibition in assay [1] stood at 0%; in assay [2], 46%; in assay [3] it was 17%. Further, the IC50 (in general, the concentration at which inhibition is half-maximal) in assay [4] was 28 µM.
As for `O=C1CCCc2c(OCC(=O)N3CCN(C(=O)CCc4nc5ccccc5[nH]c4=O)C[C@@H]3CO)cccc21`, the inhibition in assay [1] amounted to 12%; in assay [2], 9%; in assay [3], 15%.
For `O=C(COc1ccc2c(c1)CCCC2=O)NC[C@@H]1CCCN1C(=O)CCc1nc2ccccc2[nH]c1=O`, the inhibition in assay [1] was 6%; in assay [5], 10%; in assay [2], 35%; in assay [3], 0%.
For `O=C(NC[C@@H]1CCCN1C(=O)CCc1nc2ccccc2[nH]c1=O)c1ccc2c(c1)CCCC2=O`, in that order: 0%, 5%, 37% and 0%.
Take `CC[C@H]1CN(C(=O)COc2cccc3c2CCCC3=O)CCN1C(=O)CCc1nc2ccccc2[nH]c1=O`: the results for the inhibition in assay [1], in assay [2] and in assay [3] were 17%, 15% and 1%, respectively.
As for `O=C1CCCc2cc(C(=O)N3CCN(C(=O)CCc4nc5ccccc5[nH]c4=O)C[C@H]3CO)ccc21`, the inhibition was determined as 0% in assay [1], 4% in assay [2] and 13% in assay [3].
`O=C1CCCc2cc(C(=O)N3C[C@@H]4C[C@H]3CN4C(=O)CCc3nc4ccccc4[nH]c3=O)ccc21`: the figures for the inhibition in assay [1], in assay [2] and in assay [3] were 7%, 12% and 13%, respectively.
